Source: ChEMBL document CHEMBL1255440, “An antimicrobial peptide that targets DNA repair intermediates in vitro inhibits Salmonella growth within murine macrophages” (Antimicrob Agents Chemother, 2010)

Experiments:
Salmonella typhimurium [1] = test: Antibacterial activity against 1 MOI Salmonella enterica subsp. enterica serovar Typhimurium infected in mouse peritoneal macrophages assessed as reduction in bacterial growth at 150 uM after 24 hrs relative to DMSO control; assay type: functional; design: scale not given: the % may be the effect or the level left
In short: (§1)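 J774A.1 cells or thioglycolate-elicited BALB/c peritoneal macrophages seeded at 200,000/well, overnight 37°C 5% CO2; infected with GFP strain SDT1416, 1 h invasion, washed, 1 h in DMEM with 15 μg/ml gentamicin. Then fresh DMEM plus 15 μg/ml gentamicin with or without peptide (DMSO vehicle) for 24 h at 37°C; macrophages lysed with 1% Triton X-100, plated on LB agar for CFU.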

Salmonella typhimurium [2] = test: Antibacterial activity against 10 MOI Salmonella enterica subsp. enterica serovar Typhimurium G785 transfected with SOS-inducible beta-galactosidase reporter infected in mouse J774A1 cells assessed as SOS induction at 50 uM after 4 hrs postinfection; assay type: functional, J774.A1
In short: (§2)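 J774A.1 cells infected at MOI 10 with sulA promoter-lacZ reporter strain G785 using the gentamicin-protection protocol, treated with peptide (DMSO vehicle controls) plus 15 μg/ml gentamicin for 4 or 24 h. Released bacteria were plated for colony counts in parallel, and were incubated with 33 μM C12FDG (with 0.2 mM EDTA) in LB for 2 h at 37°C. Flow cytometry gave % fluorescein-positive among LPS-antibody-positive particles; Wilcoxon exact test.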

Salmonella typhimurium [3] = test: Antibacterial activity against 10 MOI Salmonella enterica subsp. enterica serovar Typhimurium G785 transfected with SOS-inducible beta-galactosidase reporter infected in mouse J774A1 cells assessed as bacterial number at 50 uM after 24 hrs postinfection; assay type: functional, J774.A1; in short: as §2
Salmonella typhimurium [4] = test: Antibacterial activity against 10 MOI Salmonella enterica subsp. enterica serovar Typhimurium G785 transfected with SOS-inducible beta-galactosidase reporter infected in mouse J774A1 cells assessed as bacterial number at 150 uM after 24 hrs postinfection; assay type: functional, J774.A1; in short: as §2
Salmonella typhimurium [5] = test: Antibacterial activity against 10 MOI Salmonella enterica subsp. enterica serovar Typhimurium G785 transfected with SOS-inducible beta-galactosidase reporter infected in mouse J774A1 cells assessed as SOS induction at 50 uM after 24 hrs postinfection; assay type: functional, J774.A1; in short: as §2
Salmonella typhimurium [6] = test: Antibacterial activity against 10 MOI Salmonella enterica subsp. enterica serovar Typhimurium G785 transfected with SOS-inducible beta-galactosidase reporter infected in mouse J774A1 cells assessed as SOS induction at 150 uM after 24 hrs postinfection; assay type: functional, J774.A1; in short: as §2
[7] = Cytotoxicity against mouse J774A1 cells assessed as live cells at 50 uM by calcein AM assay; assay type: cell-based, J774.A1; details: read-out: Activity
In short: (§3)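 Cells seeded at 300,000/well and allowed to adhere, then given fresh DMEM with or without peptide for 24 h. Cells trypsinized, stained with a mammalian Live/Dead viability/cytotoxicity kit and analyzed by flow cytometry. Wilcoxon exact test.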

[8] = Cytotoxicity against mouse peritoneal macrophages assessed as live cells at 150 uM by calcein AM assay; assay type: cell-based, Peritoneal macrophage cell; details: read-out: Activity; in short: as §3
[9] = Cytotoxicity against mouse peritoneal macrophages assessed as dead cells at 50 uM by propidium iodide assay; assay type: cell-based; details: peritoneal macrophage cell; in short: as §3
[10] = Cytotoxicity against mouse peritoneal macrophages assessed as dead cells at 150 uM by propidium iodide assay; assay type: cell-based; details: peritoneal macrophage cell; in short: as §3
[11] = Drug uptake in mouse peritoneal macrophages assessed as dimer to monomer peptide ratio at 100 uM after 24 hrs at 37 degC by HPLC analysis; assay type: ADME, cell-based; details: peritoneal macrophage cell
In short: (§4)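 Macrophages were elicited in 8–12-week-old female BALB/c mice with 4% thioglycolate i.p. and harvested by lavage 4 days later. Cells were seeded at 300,000 per well for 24 h, then given unlabeled peptide in DMEM for 24 h at 37°C. Lysates were run on reverse-phase HPLC at A280. Monomer (17.5 min) and dimer (17.75 min) peak areas were compared with a standard curve. Concentration assumed 1 pl per cell; values are means of three determinations.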

[12] = Drug uptake in mouse peritoneal macrophages assessed as dimer to monomer peptide ratio at 50 uM after 24 hrs at 37 degC by HPLC analysis; assay type: ADME, cell-based; details: peritoneal macrophage cell; in short: as §4
[13] = Drug uptake in mouse peritoneal macrophages assessed as total peptide concentration at 150 uM after 24 hrs at 37 degC by HPLC analysis; assay type: ADME, cell-based; details: peritoneal macrophage cell; in short: as §4
J774.A1 [14] = test: Drug uptake in mouse J774A1 cells assessed as dimer to monomer peptide ratio at 50 uM after 24 hrs at 37 degC by HPLC analysis; assay type: ADME, cell-based; details: j774.a1, 24 h
In short: (§5)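 J774A.1 cells were incubated with unlabeled peptide for 5 or 24 h at 37°C or 4°C, washed in ice-cold PBS and lysed with NP-40 buffer. Lysates were run on reverse-phase HPLC with an acetonitrile/0.1% TFA gradient and A280 fractions. Monomer (~17.5 min) and dimer (~17.75 min) peak areas were compared against a standard curve. Intracellular mM was calculated using 300,000 cells and 1 pl/cell, with concentration expressed as monomer mass.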

J774.A1 [15] = test: Drug uptake in mouse J774A1 cells assessed as total peptide concentration at 100 uM after 24 hrs at 37 degC by HPLC analysis; assay type: ADME, cell-based; details: j774.a1, 24 h; in short: as §5
J774.A1 [16] = test: Drug uptake in mouse J774A1 cells at 10 uM after 4 hrs at 4 degC by confocal laser microscopy; assay type: ADME, cell-based; details: j774.a1, 4 h
In short: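 Cells were seeded at 200,000 per chamber-slide well and left to adhere overnight at 37°C. They were then exposed in DMEM to peptide carrying an N-terminal rhodamine label, at 37°C or, where stated, 4°C. Cells were washed three times in PBS, fixed in 4% paraformaldehyde for 30 min, and mounted in antifade. Optical slices near the cell centre were imaged by confocal laser microscopy.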

J774.A1 [17] = test: Drug uptake in mouse J774A1 cells assessed as dimer to monomer peptide ratio at 50 uM after 5 hrs at 37 degC by HPLC analysis; assay type: ADME, cell-based; details: j774.a1, 5 h; in short: as §5
J774.A1 [18] = test: Drug uptake in mouse J774A1 cells assessed as dimer to monomer peptide ratio at 150 uM after 5 hrs at 37 degC by HPLC analysis; assay type: ADME, cell-based; details: j774.a1, 5 h; in short: as §5
J774.A1 [19] = test: Drug uptake in mouse J774A1 cells assessed as dimer to monomer peptide ratio at 50 uM after 5 hrs at 4 degC by HPLC analysis; assay type: ADME, cell-based; details: j774.a1, 5 h; in short: as §5
Salmonella typhimurium [20] = test: Antibacterial activity against 1 MOI Salmonella enterica subsp. enterica serovar Typhimurium infected in mouse peritoneal macrophages assessed as reduction in bacterial growth at 50 uM after 24 hrs; assay type: functional; design: scale not given: the % may be the effect or the level left; in short: as §1
J774.A1 [21] = test: Drug uptake in mouse J774A.1 cells assessed as total peptide concentration at 50 uM after 24 hrs at 4 degC by HPLC analysis; details: J774A.1, 24 h
J774.A1 [22] = test: Drug uptake in mouse J774A.1 cells assessed as total peptide concentration at 100 uM after 24 hrs at 4 degC by HPLC analysis; details: J774A.1, 24 h
J774.A1 [23] = test: Drug uptake in mouse J774A.1 cells assessed as dimer to monomer peptide ratio at 50 uM after 24 hrs at 4 degC by HPLC analysis; details: J774A.1, 24 h
J774.A1 [24] = test: Drug uptake in mouse J774A1 cells at 10 uM after 5 hrs in presence of 100 nM wortmannii PI3K inhibitor by confocal laser microscopy; details: j774.a1, 5 h

Ratio [11]: 0.7 | Ratio [12]: 0.9 | Drug uptake [13]: 24.8 mM | Ratio (J774.A1 [14]): 1.7 | Drug uptake (J774.A1 [15]): 16.9 mM | Drug uptake (J774.A1 [16]): Not Active | Ratio (J774.A1 [17]): 2.1 | Ratio (J774.A1 [18]): 11 | Ratio (J774.A1 [19]): 2.3 | Drug uptake (J774.A1 [21]): 10.1 mM | Drug uptake (J774.A1 [22]): 32.9 mM | Ratio (J774.A1 [23]): 7.4 | Drug uptake (J774.A1 [24]): Not Active
SMILES: N=C(N)NCCC[C@@H](NC(=O)[C@@H](CS)NC(=O)[C@@H](Cc1ccc(O)cc1)NC(=O)[C@@H](Cc1c[nH]c2ccccc12)NC(=O)[C@@H](CCCNC(=N)N)NC(=O)[C@H](N)Cc1c[nH]c2ccccc12)C(=O)O
Activity (Salmonella typhimurium [1]): 83% | Activity (Salmonella typhimurium [2]): 0.3% | Activity (Salmonella typhimurium [3]): 45.2% | Activity (Salmonella typhimurium [4]): 1.9% | Activity (Salmonella typhimurium [5]): 0.4% | Activity (Salmonella typhimurium [6]): 28.4% | viability at 50 µM [7]: 93% | viability at 150 µM [8]: 87.9% | Activity [9]: 3.2% | Activity [10]: 9.2% | Activity (Salmonella typhimurium [20]): 34%
